≈ marks a conversion by molar mass, not a printed value. Calls of active or inactive are those of the source. The rule behind the calls is not given here.
Legend:
Pseudomonas aeruginosa [1] = assay: Antibacterial activity against Pseudomonas aeruginosa isolate 100036 after 18 to 24 hrs by microbroth dilution assay; format: functional
Outline: (§1)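 Checkerboard in MHB: antibiotic 2-fold diluted along one axis, test agent 2-fold diluted along the other. Overnight culture standardized to 0.5 McFarland in saline, diluted 1:50 in MHB, added to wells, incubated 37 °C for 18 h. MIC is the lowest concentration with no growth. FIC = MIC in combination / MIC alone; FIC index = sum of both FICs.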

Klebsiella pneumoniae [2] = assay: Inhibition of RND efflux pump in Klebsiella pneumoniae isolate 116381 assessed as potentiation of minocycline-induced antibacterial activity by measuring fold reduction in minocycline MIC at 8 ug/ml after 18 to 24 hrs by microbroth dilution assay
Outline: (§2)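 Absolute minocycline MIC taken from checkerboard broth dilution with a fixed 8 μg/mL adjuvant. Inoculum was a 0.5 McFarland saline suspension diluted 1:50 in MHB, incubated 37 °C for 18 h. MIC is the lowest concentration with no growth.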

[3] = system: Pseudomonas aeruginosa PAO1; assay: Inhibition of RND efflux pump in Pseudomonas aeruginosa PAO1 assessed as potentiation of minocycline-induced antibacterial activity by measuring minocycline MIC at 8 ug/ml after 18 to 24 hrs by microbroth dilution assay (reference value: 8 ug/ml); outline: as §2
[4] = system: Pseudomonas aeruginosa PAO1; assay: Inhibition of RND efflux pump in Pseudomonas aeruginosa PAO1 assessed as potentiation of doxycycline-induced antibacterial activity by measuring fold reduction in doxycycline MIC at 8 ug/ml after 18 to 24 hrs by microbroth dilution assay relative to doxycycline alone
Outline: as §1, with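 “broth microdilution:” for “in MHB:”, “adjuvant” for “test agent”, “wells,” for “wells, incubated”, “FICI” for “FIC index”, “the two FICs; FICI ≤0.5 is synergy.” for “both FICs.”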

Pseudomonas aeruginosa [5] = assay: Inhibition of RND efflux pump in Pseudomonas aeruginosa isolate 100036 assessed as potentiation of minocycline-induced antibacterial activity by measuring minocycline MIC at 8 ug/ml after 18 to 24 hrs by microbroth dilution assay (reference value: 64 ug/ml)
Outline: as §1, with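 “broth microdilution:” for “in MHB:”, “adjuvant” for “test agent”, “wells,” for “wells, incubated”, “FICI” for “FIC index”, “the two FICs; FICI ≤0.5 is synergy.” for “both FICs.”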

Pseudomonas aeruginosa [6] = assay: Antibacterial activity against Pseudomonas aeruginosa isolate 101885 after 18 to 24 hrs by microbroth dilution assay; format: functional
Outline: as §1, with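 “broth microdilution:” for “in MHB:”, “adjuvant” for “test agent”, “wells,” for “wells, incubated”, “FICI” for “FIC index”, “the two FICs; FICI ≤0.5 is synergy.” for “both FICs.”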

Pseudomonas aeruginosa [7] = assay: Inhibition of RND efflux pump in Pseudomonas aeruginosa isolate P259-96918 assessed as potentiation of minocycline-induced antibacterial activity at 8 ug/ml after 18 to 24 hrs by checker board assay; outline: as §1
Pseudomonas aeruginosa [8] = assay: Inhibition of RND efflux pump in Pseudomonas aeruginosa isolate P259-96918 assessed as potentiation of minocycline-induced antibacterial activity by measuring minocycline MIC at 8 ug/ml after 18 to 24 hrs by microbroth dilution assay (reference value: 32 ug/ml); outline: as §2
Pseudomonas aeruginosa [9] = assay: Inhibition of RND efflux pump in Pseudomonas aeruginosa isolate P260-97103 assessed as potentiation of minocycline-induced antibacterial activity by measuring minocycline MIC at 0.25 times antibacterial MIC after 18 to 24 hrs by microbroth dilution assay (reference value: 8 to 16 ug/ml)
Outline: as §1, with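 “broth microdilution:” for “in MHB:”, “adjuvant” for “test agent”, “wells,” for “wells, incubated”, “FICI” for “FIC index”, “the two FICs; FICI ≤0.5 is synergy.” for “both FICs.”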

Pseudomonas aeruginosa [10] = assay: Inhibition of RND efflux pump in Pseudomonas aeruginosa isolate P262-101856 assessed as potentiation of minocycline-induced antibacterial activity at 8 ug/ml after 18 to 24 hrs by checker board assay; outline: as §1
Pseudomonas aeruginosa [11] = assay: Antibacterial activity against Pseudomonas aeruginosa isolate P264-104354 after 18 to 24 hrs by microbroth dilution assay; format: functional; outline: as §1
Pseudomonas aeruginosa [12] = assay: Antibacterial activity against colistin-resistant Pseudomonas aeruginosa isolate 91433 after 18 to 24 hrs by microbroth dilution assay; format: functional
Outline: as §1, with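 “broth microdilution:” for “in MHB:”, “adjuvant” for “test agent”, “wells,” for “wells, incubated”, “FICI” for “FIC index”, “the two FICs; FICI ≤0.5 is synergy.” for “both FICs.”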

Pseudomonas aeruginosa [13] = assay: Antibacterial activity against colistin-resistant Pseudomonas aeruginosa isolate 101243 after 18 to 24 hrs by microbroth dilution assay; format: functional
Outline: as §1, with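 “broth microdilution:” for “in MHB:”, “adjuvant” for “test agent”, “wells,” for “wells, incubated”, “FICI” for “FIC index”, “the two FICs; FICI ≤0.5 is synergy.” for “both FICs.”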

Pseudomonas aeruginosa [14] = assay: Inhibition of RND efflux pump in colistin-resistant Pseudomonas aeruginosa isolate 101243 assessed as potentiation of minocycline-induced antibacterial activity at 8 ug/ml after 18 to 24 hrs by checker board assay
Outline: as §1, with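 “broth microdilution:” for “in MHB:”, “adjuvant” for “test agent”, “wells,” for “wells, incubated”, “FICI” for “FIC index”, “the two FICs; FICI ≤0.5 is synergy.” for “both FICs.”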

Pseudomonas aeruginosa [15] = assay: Inhibition of RND efflux pump in Pseudomonas aeruginosa isolate 100036 assessed as potentiation of minocycline-induced antibacterial activity by measuring fold reduction in minocycline MIC at 8 ug/ml after 18 to 24 hrs by microbroth dilution assay
Outline: as §1, with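 “broth microdilution:” for “in MHB:”, “adjuvant” for “test agent”, “wells,” for “wells, incubated”, “FICI” for “FIC index”, “the two FICs; FICI ≤0.5 is synergy.” for “both FICs.”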

Pseudomonas aeruginosa [16] = assay: Inhibition of RND efflux pump in Pseudomonas aeruginosa isolate P262-101856 assessed as potentiation of minocycline-induced antibacterial activity by measuring fold reduction in minocycline MIC at 8 ug/ml after 18 to 24 hrs by microbroth dilution assay
Outline: as §1, with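 “broth microdilution:” for “in MHB:”, “adjuvant” for “test agent”, “wells,” for “wells, incubated”, “FICI” for “FIC index”, “the two FICs; FICI ≤0.5 is synergy.” for “both FICs.”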

Pseudomonas aeruginosa [17] = assay: Inhibition of RND efflux pump in Pseudomonas aeruginosa isolate P262-104354 assessed as potentiation of minocycline-induced antibacterial activity by measuring fold reduction in minocycline MIC at 0.25 times antibacterial MIC after 18 to 24 hrs by microbroth dilution assay
Outline: as §1, with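 “broth microdilution:” for “in MHB:”, “adjuvant” for “test agent”, “wells,” for “wells, incubated”, “FICI” for “FIC index”, “the two FICs; FICI ≤0.5 is synergy.” for “both FICs.”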

Enterobacter cloacae [18] = assay: Inhibition of RND efflux pump in Enterobacter cloacae isolate 117029 assessed as potentiation of minocycline-induced antibacterial activity by measuring fold reduction in minocycline MIC at 8 ug/ml after 18 to 24 hrs by microbroth dilution assay; outline: as §2
Klebsiella pneumoniae [19] = assay: Inhibition of RND efflux pump in Klebsiella pneumoniae isolate 116381 assessed as potentiation of minocycline-induced antibacterial activity by measuring minocycline MIC at 8 ug/ml after 18 to 24 hrs by microbroth dilution assay (reference value: 128 ug/ml); outline: as §2
Enterobacter cloacae [20] = assay: Inhibition of RND efflux pump in Enterobacter cloacae isolate 117029 assessed as potentiation of minocycline-induced antibacterial activity by measuring minocycline MIC at 8 ug/ml after 18 to 24 hrs by microbroth dilution assay (reference value: 128 to 256 ug/ml); outline: as §2
Klebsiella pneumoniae [21] = assay: Antibacterial activity against Klebsiella pneumoniae isolate 116381 after 18 to 24 hrs by microbroth dilution assay; format: functional; outline: as §1
Pseudomonas aeruginosa [22] = assay: Induction of outer membrane permeabilization in Pseudomonas aeruginosa PAO1 assessed as increase in NPN uptake up to 100 secs by fluorescence assay; format: functional
Outline: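 Outer membrane permeabilization in PAO1 cells, read as accumulation of 1-N-phenylnaphthylamine (NPN) by fluorescence over a range of compound concentrations. Triton X-100 (1%) and EDTA (10 mM) served as positive controls.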

Pseudomonas aeruginosa [23] = assay: Potentiation of minocycline-induced antibacterial activity against mexAB-oprM/mexCD-oprJ/mexEF-oprN/mexXY/mexJK/opmH deficient Pseudomonas aeruginosa PAO750 after 18 to 24 hrs by microbroth dilution assay; format: functional
[24] = system: Pseudomonas aeruginosa PAO1; assay: Inhibition of RND efflux pump in Pseudomonas aeruginosa PAO1 assessed as increase in tetracycline uptake measured at 1 min interval for 30 mins by fluorescence assay
Outline: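 Tetracycline uptake assay in P. aeruginosa PAO1: enhancement of tetracycline fluorescence as it enters cells, monitored with compound present at several concentrations.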

[25] = system: Pseudomonas aeruginosa PAO1; assay: Inhibition of RND efflux pump in Pseudomonas aeruginosa PAO1 assessed as potentiation of tobramycin-induced antibacterial activity after 18 to 24 hrs by checker board assay; outline: as §1

| SMILES | MIC (Pseudomonas aeruginosa [1]) | fold change (FC) (Klebsiella pneumoniae [2]) | MIC [3] | fold change (FC) [4] | MIC (Pseudomonas aeruginosa [5]) | MIC (Pseudomonas aeruginosa [6]) | fractional inhibitory concentration index (FICI) (Pseudomonas aeruginosa [7]) | MIC (Pseudomonas aeruginosa [8]) | MIC (Pseudomonas aeruginosa [9]) | fractional inhibitory concentration index (FICI) (Pseudomonas aeruginosa [10]) | MIC (Pseudomonas aeruginosa [11]) | MIC (Pseudomonas aeruginosa [12]) | MIC (Pseudomonas aeruginosa [13]) | fractional inhibitory concentration index (FICI) (Pseudomonas aeruginosa [14]) | fold change (FC) (Pseudomonas aeruginosa [15]) | fold change (FC) (Pseudomonas aeruginosa [16]) | fold change (FC) (Pseudomonas aeruginosa [17]) | fold change (FC) (Enterobacter cloacae [18]) | MIC (Klebsiella pneumoniae [19]) | MIC (Enterobacter cloacae [20]) | other results |
| --- | --- | --- | --- | --- | --- | --- | --- | --- | --- | --- | --- | --- | --- | --- | --- | --- | --- | --- | --- | --- | --- |
| NC[C@H]1C[C@H](C(=O)N[C@H](CCc2ccccc2)C(=O)Nc2ccc3ccccc3c2)N(CCCCCCCCCCCCO[C@@H]2[C@@H](O[C@H]3O[C@H](CO)[C@@H](O)[C@H](N)[C@H]3O)[C@H](N)C[C@H](N)[C@H]2O[C@H]2O[C@H](CN)[C@@H](O)C[C@H]2N)C1 | 32 µg/mL (≈ 30.1 µM) | 4 to 256 | 0.12 µg/mL | 8 to 64 | < 0.25 µg/mL | 16 µg/mL (≈ 15 µM) | 0.03 | < 0.5 µg/mL | 0.5 µg/mL | 0.08 | 8 µg/mL (≈ 7.52 µM) | 8 µg/mL (≈ 7.52 µM) | 16 µg/mL (≈ 15 µM) | 0.19 | 8 to 256 | 8 to 256 | 8 to 256 | 4 to 256 | 4 µg/mL | 1 µg/mL | MIC (Klebsiella pneumoniae [21]): > 32 µg/mL; Activity (Pseudomonas aeruginosa [22]): Dose-dependent effect; Activity (Pseudomonas aeruginosa [23]): inactive; inhibition [24]: Dose-dependent effect; fractional inhibitory concentration index (FICI) [25]: > 1.5 |
| Cl.Cl.Cl.Cl.Cl.Cl.Cl.NC[C@H]1O[C@H](O[C@H]2[C@H](OCCCCCCCCCCCCN3CCN(Cc4cccc5ccccc45)CC3)[C@@H](O[C@H]3O[C@H](CO)[C@@H](O)[C@H](N)[C@H]3O)[C@H](N)C[C@@H]2N)[C@H](N)C[C@@H]1O | 256 µg/mL | 4 to 256 | 0.5 µg/mL | 8 to 64 | 0.5 µg/mL | 256 µg/mL | 0.02 | < 0.5 µg/mL | 0.5 µg/mL | 0.09 | 128 µg/mL | 32 µg/mL | 64 µg/mL | 0.28 | 8 to 256 | 8 to 256 | 8 to 256 | 4 to 256 | 16 µg/mL | 8 µg/mL | MIC (Klebsiella pneumoniae [21]): > 32 µg/mL; Activity (Pseudomonas aeruginosa [22]): Dose-dependent effect; Activity (Pseudomonas aeruginosa [23]): inactive; inhibition [24]: Dose-dependent effect; fractional inhibitory concentration index (FICI) [25]: > 1.5 |
| Cl.Cl.Cl.Cl.Cl.Cl.NC[C@H]1O[C@H](O[C@H]2[C@H](OCCCCCCCCCCCCN3CC[C@@H](c4ccc(F)cc4)[C@H](COc4ccc5c(c4)OCO5)C3)[C@@H](O[C@H]3O[C@H](CO)[C@@H](O)[C@H](N)[C@H]3O)[C@H](N)C[C@@H]2N)[C@H](N)C[C@@H]1O | 64 µg/mL | 4 to 256 | 0.25 µg/mL | 8 to 64 | < 0.25 µg/mL | 32 µg/mL | 0.02 | 0.5 µg/mL | < 1 µg/mL | 0.13 | 64 µg/mL | 32 µg/mL | 32 µg/mL | 0.38 | 8 to 256 | 8 to 256 | 8 to 256 | 4 to 256 | 32 µg/mL | 4 µg/mL | MIC (Klebsiella pneumoniae [21]): > 32 µg/mL; Activity (Pseudomonas aeruginosa [22]): Dose-dependent effect; Activity (Pseudomonas aeruginosa [23]): inactive; inhibition [24]: Dose-dependent effect; fractional inhibitory concentration index (FICI) [25]: > 1.5 |
